Results from ChEMBL document CHEMBL1932983, “Towards a stable noeuromycin analog with a D-manno configuration: synthesis and glycosidase inhibition of D-manno-like tri- and tetrahydroxylated azepanes” (Bioorg Med Chem, 2012).
The source made the active and inactive calls. The calls are words filed in the database; no cut-off is given here.

What was measured:
Beta-galactosidase = biological target: T1, Beta-galactosidase (Bos taurus, UniProt Q58D55); experiment: Inhibition of bovine liver beta-galactosidase
T1 sequence (Q58D55 whole entry): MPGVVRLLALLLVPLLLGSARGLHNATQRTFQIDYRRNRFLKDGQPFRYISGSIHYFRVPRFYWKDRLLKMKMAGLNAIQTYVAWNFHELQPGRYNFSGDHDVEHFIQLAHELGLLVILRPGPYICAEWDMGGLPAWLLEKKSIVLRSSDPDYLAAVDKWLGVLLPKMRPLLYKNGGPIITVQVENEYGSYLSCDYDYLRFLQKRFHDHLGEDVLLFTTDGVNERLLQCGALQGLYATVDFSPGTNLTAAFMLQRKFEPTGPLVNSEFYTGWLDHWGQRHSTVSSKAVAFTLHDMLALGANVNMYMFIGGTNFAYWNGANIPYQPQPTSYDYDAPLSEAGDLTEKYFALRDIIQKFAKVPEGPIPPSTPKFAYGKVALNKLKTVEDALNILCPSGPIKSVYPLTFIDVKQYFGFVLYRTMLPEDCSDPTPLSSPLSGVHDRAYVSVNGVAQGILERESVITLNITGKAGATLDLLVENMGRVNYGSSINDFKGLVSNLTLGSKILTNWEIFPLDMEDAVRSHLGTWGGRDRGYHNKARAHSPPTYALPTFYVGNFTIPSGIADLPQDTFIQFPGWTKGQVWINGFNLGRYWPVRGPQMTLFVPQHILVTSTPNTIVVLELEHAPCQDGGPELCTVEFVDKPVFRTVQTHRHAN

[1] = biological target: Probable alpha-glucosidase Os06g0675700 (Oryza sativa Japonica Group) (UniProt Q653V7); experiment: Inhibition of rice alpha-glucosidase at 1000 uM
Outline: (§1)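 Commercial glycosidases were tested with a single inhibitor level of 1000 μM, and percent inhibition was recorded. "NI" means less than 50% inhibition at that concentration.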

[2] = biological target: Oligo-1,6-glucosidase IMA1 (Saccharomyces cerevisiae S288c) (UniProt P53051); experiment: Inhibition of yeast alpha-glucosidase at 1000 uM; outline: as §1
Prunus dulcis = experiment: Inhibition of almond beta-glucosidase at 1000 uM; outline: as §1
Coffea = experiment: Inhibition of coffee beans alpha-galactosidase at 1000 uM; outline: as §1
Canavalia ensiformis = experiment: Inhibition of jack beans alpha-mannosidase at 1000 uM; outline: as §1
Helix pomatia = experiment: Inhibition of snail beta-mannosidase at 1000 uM; outline: as §1
Penicillium decumbens = experiment: Inhibition of Penicillium decumbens alpha-L-rhamnosidase at 1000 uM; outline: as §1
[3] = biological target: T2, Tissue alpha-L-fucosidase (Bos taurus) (UniProt Q2KIM0); experiment: Inhibition of bovine kidney alpha-L-fucosidase at 1000 uM; outline: as §1
T2 sequence (whole entry): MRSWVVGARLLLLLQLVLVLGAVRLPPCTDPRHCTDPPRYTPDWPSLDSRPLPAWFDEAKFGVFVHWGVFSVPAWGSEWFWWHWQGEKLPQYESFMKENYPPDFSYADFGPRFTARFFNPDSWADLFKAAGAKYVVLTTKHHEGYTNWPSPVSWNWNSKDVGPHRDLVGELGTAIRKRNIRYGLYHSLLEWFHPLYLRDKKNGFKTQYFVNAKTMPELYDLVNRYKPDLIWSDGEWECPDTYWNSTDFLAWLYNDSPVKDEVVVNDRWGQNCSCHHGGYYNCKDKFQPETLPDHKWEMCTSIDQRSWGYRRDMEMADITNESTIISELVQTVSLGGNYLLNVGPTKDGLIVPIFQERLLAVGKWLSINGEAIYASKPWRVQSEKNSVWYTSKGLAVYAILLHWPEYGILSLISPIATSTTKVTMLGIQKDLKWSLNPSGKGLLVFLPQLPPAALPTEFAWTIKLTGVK

[4] = biological target: T3, Beta-glucuronidase (Bos taurus) (UniProt A3KMY8); experiment: Inhibition of bovine liver beta glucuronidase at 1000 uM; outline: as §1
T3 sequence (whole entry): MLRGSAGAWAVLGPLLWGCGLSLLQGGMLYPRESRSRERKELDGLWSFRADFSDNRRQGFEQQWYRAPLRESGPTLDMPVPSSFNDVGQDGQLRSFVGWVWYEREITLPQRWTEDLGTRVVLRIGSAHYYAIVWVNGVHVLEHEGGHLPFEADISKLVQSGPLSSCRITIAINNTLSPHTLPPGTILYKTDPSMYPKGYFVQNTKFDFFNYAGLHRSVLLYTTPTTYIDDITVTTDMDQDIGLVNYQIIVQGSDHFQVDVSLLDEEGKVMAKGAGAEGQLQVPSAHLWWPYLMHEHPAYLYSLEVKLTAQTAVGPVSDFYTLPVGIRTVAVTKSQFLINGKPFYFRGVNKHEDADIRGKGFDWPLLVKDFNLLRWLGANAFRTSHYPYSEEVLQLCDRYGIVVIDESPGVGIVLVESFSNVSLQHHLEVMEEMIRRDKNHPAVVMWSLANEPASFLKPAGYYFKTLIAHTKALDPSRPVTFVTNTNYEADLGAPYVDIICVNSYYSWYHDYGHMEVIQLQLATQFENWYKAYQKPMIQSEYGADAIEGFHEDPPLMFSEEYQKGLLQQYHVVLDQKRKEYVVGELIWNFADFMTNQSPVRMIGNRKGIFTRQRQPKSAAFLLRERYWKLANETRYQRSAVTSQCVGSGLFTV

[5] = biological target: T4, Uncharacterized protein (Sus scrofa) (UniProt I3LIR5); experiment: Inhibition of pig kidney trehalase at 1000 uM; outline: as §1
T4 sequence (whole entry): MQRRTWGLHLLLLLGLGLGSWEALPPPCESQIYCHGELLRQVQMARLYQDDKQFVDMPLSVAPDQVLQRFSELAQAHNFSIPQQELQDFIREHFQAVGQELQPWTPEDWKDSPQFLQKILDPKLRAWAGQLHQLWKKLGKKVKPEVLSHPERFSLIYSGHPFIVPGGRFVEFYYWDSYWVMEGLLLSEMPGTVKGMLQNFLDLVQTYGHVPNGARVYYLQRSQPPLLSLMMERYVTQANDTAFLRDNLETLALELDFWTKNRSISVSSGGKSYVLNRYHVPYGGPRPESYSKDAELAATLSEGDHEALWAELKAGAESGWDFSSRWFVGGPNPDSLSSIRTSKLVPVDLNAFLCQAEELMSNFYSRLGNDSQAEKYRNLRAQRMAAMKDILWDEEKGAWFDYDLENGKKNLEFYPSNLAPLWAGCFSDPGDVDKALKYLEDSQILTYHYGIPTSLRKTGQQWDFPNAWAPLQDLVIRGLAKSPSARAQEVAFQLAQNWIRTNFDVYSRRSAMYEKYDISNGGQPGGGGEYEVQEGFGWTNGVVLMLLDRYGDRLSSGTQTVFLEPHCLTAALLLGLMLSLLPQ

Aspergillus niger = experiment: Inhibition of Aspergillus niger amyloglucosidase at 1000 uM; outline: as §1
[6] = biological target: T5, Lysosomal alpha-mannosidase (Bos taurus) (UniProt Q29451); experiment: Inhibition of lysosomal alpha-mannosidase in MDBK cells assessed as Man5-8GlcNAc2FOS formation at 1 mM after 24 hrs by HPLC analysis; assay type: cell-based
T5 sequence (whole entry): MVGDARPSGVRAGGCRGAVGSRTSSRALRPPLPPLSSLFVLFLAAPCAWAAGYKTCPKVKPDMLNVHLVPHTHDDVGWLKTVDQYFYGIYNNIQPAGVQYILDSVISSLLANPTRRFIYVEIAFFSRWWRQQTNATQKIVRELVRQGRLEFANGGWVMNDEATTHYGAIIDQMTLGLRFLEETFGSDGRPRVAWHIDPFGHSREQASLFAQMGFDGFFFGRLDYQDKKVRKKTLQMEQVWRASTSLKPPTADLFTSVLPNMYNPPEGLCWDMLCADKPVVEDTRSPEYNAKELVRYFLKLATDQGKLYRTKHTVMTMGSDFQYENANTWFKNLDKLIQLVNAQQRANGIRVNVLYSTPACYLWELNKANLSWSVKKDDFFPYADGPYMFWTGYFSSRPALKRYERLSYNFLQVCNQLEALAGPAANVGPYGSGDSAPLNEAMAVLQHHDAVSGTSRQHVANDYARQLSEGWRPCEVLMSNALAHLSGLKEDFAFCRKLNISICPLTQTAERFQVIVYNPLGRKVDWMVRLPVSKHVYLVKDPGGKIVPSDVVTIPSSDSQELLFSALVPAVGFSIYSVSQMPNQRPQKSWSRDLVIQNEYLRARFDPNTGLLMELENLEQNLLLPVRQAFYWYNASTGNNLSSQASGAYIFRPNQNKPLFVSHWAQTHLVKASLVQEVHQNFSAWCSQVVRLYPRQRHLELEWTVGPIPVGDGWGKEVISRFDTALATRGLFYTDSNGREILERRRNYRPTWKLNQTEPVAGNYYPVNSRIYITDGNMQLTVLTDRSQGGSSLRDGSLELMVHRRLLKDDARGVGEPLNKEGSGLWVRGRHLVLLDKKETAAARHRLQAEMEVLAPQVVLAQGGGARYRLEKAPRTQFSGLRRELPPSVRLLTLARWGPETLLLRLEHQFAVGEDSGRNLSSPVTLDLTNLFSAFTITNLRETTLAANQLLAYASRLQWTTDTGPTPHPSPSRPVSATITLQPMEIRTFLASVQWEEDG
Outline: (§2)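 MDBK cells were treated with azepanes alongside untreated cells and a swainsonine control (1 mM, 24 h). Free oligosaccharides (FOS) were labelled with 2-AA and profiled by fluorescence HPLC. Mannosylated species were compared: Man3GlcNAc2 and Man5-8GlcNAc2 indicate lysosomal activity, and Man5GlcNAc1 indicates cytosolic mannosidase activity.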

[7] = biological target: Oligo-1,6-glucosidase IMA1 (Saccharomyces cerevisiae S288c, UniProt P53051); experiment: Inhibition of yeast alpha-glucosidase
[8] = Inhibition of almond beta-glucosidase; parameters: species or system Prunus dulcis
[9] = Inhibition of coffee beans alpha-galactosidase; parameters: species or system Coffea
[10] = Inhibition of jack beans alpha-mannosidase; parameters: species or system Canavalia ensiformis
Beta-glucuronidase = biological target: T6, Beta-glucuronidase (Bos taurus, UniProt A3KMY8); experiment: Inhibition of bovine liver beta glucuronidase
T6 sequence (A3KMY8 whole entry): T3 sequence (whole entry)

[11] = biological target: T5, Lysosomal alpha-mannosidase (Bos taurus); experiment: Inhibition of lysosomal alpha-mannosidase in MDBK cells assessed as Man5-8GlcNAc2FOS formation at 0.1 to 1 mM after 24 hrs by HPLC analysis; assay type: cell-based; outline: as §2
[12] = biological target: Probable alpha-glucosidase Os06g0675700 (Oryza sativa Japonica Group, UniProt Q653V7); experiment: Inhibition of rice alpha-glucosidase
[13] = biological target: T7, Tissue alpha-L-fucosidase (Bos taurus, UniProt Q2KIM0); experiment: Inhibition of bovine kidney alpha-L-fucosidase
T7 sequence (Q2KIM0 whole entry): T2 sequence (whole entry)

[14] = biological target: T8, Glucosylceramidase (Bos taurus) (UniProt Q2KHZ8); experiment: Inhibition of bovine liver beta-glucosidase at 1000 uM; outline: as §1
T8 sequence (whole entry): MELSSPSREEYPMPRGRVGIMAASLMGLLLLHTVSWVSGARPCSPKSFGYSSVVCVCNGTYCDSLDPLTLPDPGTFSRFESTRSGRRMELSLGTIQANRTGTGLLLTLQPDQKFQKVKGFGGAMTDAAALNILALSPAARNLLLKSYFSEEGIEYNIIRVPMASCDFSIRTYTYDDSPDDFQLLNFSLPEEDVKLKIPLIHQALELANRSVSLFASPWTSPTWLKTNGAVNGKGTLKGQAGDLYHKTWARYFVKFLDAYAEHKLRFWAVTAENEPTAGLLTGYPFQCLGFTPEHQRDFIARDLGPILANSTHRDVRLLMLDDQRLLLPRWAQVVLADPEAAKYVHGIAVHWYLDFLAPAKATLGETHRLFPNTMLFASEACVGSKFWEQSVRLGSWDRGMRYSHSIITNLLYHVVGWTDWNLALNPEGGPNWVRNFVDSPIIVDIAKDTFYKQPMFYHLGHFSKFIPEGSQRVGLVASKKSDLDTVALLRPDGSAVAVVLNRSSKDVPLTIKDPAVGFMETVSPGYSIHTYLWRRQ

MDBK = experiment: Inhibition of cytosolic alpha-mannosidase in MDBK cells assessed as Man5GlcNAc1 formation at 1 mM after 24 hrs by HPLC analysis; assay type: cell-based; conditions: Bos taurus; outline: as §2

Oligo-1,6-glucosidase IMA1 (Saccharomyces cerevisiae S288c), sequence (P53051 whole entry): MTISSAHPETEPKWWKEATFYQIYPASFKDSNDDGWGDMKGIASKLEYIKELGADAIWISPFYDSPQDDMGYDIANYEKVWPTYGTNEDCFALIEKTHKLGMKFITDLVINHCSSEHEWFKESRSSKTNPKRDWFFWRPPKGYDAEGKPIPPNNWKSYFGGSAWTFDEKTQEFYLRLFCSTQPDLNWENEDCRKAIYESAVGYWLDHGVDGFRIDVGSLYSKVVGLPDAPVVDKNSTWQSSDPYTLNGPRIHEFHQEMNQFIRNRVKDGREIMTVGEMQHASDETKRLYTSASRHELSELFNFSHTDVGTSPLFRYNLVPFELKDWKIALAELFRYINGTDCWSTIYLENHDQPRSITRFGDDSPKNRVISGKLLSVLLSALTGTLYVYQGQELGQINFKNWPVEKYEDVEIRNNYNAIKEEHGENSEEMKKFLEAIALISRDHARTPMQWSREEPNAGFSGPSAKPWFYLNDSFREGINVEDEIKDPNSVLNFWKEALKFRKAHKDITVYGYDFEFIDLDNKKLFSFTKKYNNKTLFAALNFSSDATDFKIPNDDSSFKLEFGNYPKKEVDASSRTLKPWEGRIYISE
Probable alpha-glucosidase Os06g0675700 (Oryza sativa Japonica Group), sequence (Q653V7 whole entry): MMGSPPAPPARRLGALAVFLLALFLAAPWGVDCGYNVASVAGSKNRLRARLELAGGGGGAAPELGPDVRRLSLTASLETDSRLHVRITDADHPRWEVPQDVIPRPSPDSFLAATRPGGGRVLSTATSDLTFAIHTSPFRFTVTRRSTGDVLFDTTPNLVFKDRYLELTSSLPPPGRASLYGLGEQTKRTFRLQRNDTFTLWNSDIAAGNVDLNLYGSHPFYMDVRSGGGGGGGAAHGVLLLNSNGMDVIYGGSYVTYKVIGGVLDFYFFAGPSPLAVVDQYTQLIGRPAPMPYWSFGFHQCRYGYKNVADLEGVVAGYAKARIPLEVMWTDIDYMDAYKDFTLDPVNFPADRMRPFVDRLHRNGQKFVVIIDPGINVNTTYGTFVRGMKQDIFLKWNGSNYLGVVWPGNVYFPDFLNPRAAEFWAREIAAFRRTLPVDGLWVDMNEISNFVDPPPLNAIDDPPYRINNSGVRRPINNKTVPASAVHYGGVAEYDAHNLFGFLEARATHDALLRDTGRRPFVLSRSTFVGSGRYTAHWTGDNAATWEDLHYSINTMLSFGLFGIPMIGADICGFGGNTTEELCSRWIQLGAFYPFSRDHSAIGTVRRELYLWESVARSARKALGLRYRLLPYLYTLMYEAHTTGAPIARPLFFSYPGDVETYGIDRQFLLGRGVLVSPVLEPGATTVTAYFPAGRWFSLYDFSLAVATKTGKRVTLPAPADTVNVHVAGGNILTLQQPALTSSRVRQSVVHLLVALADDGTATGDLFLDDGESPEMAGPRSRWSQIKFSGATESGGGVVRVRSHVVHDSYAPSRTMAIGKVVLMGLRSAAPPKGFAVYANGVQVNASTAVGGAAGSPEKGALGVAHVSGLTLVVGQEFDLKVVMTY
Probable alpha-glucosidase Os06g0675700, sequence (Q653V7 whole entry): as above
Oligo-1,6-glucosidase IMA1, sequence (P53051 whole entry): as the sequence (P53051 whole entry) above

SMILES	IC50 (Beta-galactosidase) [µM]	inhibition [1] [%]	inhibition [2] [%]	inhibition (Prunus dulcis) [%]	inhibition (Coffea) [%]	inhibition (Helix pomatia) [%]	inhibition (Penicillium decumbens) [%]	inhibition [3] [%]	inhibition [4] [%]	inhibition [5] [%]	inhibition (Aspergillus niger) [%]	inhibition [6]	IC50 [8] [µM]	IC50 [9] [µM]	IC50 [10] [µM]	IC50 (Beta-glucuronidase) [µM]	inhibition [11]	IC50 [12] [µM]	IC50 [13] [µM]	other results
OC[C@H]1CNC[C@@H](O)[C@@H](O)[C@@H]1O	442	0	18.9	41.4	16.8	0	0.9	15.8	0	16.6	14.2	Active	–	–	–	–	–	–	–	inhibition (Canavalia ensiformis): 23%
OC[C@@H]1CNC[C@@H](O)[C@@H](O)[C@@H]1O	420	14.7	–	–	–	0	1.5	25	–	17.2	0.3	–	157	65	812	594	inactive	–	–	IC50 [7]: 71 µM
C[C@H]1CNC[C@@H](O)[C@@H](O)[C@@H]1O	876	–	0	29.4	37.6	4.3	6.8	–	0	22.2	0	Active	–	–	335	–	–	226	181	inhibition [14]: 49.2%; inhibition (MDBK): Active
C[C@@H]1CNC[C@@H](O)[C@@H](O)[C@@H]1O	198	–	37.8	–	–	0.4	20.6	–	–	39.9	6.9	–	14	14	101	139	inactive	12	64	–
